Source: PubChem
HIF act – HIF pathway transcriptional activation. U2OS HRE-luciferase reporter, luminescence; normalized: DMSO 0%, desferrioxamine 100%. activation, % at 7.5 µM (by protocol). 0.32% of 300,000 active;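 active means mean activation of at least 10% of the iron chelator positive control signal, with at least half of replicates also reaching 10%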
Hsp70 act – switches on Hsp70 transcription; HeLa Hsp70 promoter luciferase reporter, luminescence; scaled: vehicle 0, proteasome-inhibitor control 100%; 0.04% of 200,000 active; activation, % at 10 µM;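 active means activation above the mean across all tested compounds plus 3 SD, cutoff set per campaign, cut at about 5.5% in these data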;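 further: 100% = MG132 at 30 µM as the positive control and 0% = DMSO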
FXN GAA850 act – frataxin GAA850 promoter activation | HEK293 lucGAA850 FXN promoter luciferase reporter, 24 h; percent of 10 µM SAHA response | activation, % at 6 µM | 0.56% of 360,000 active | AID 540364;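 active means activation above the average of all compounds screened plus 3 SD, cutoff fixed separately per campaign, cut at about 7.5% in these data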;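 further: 0% = DMSO wells and 100% = 10 µM SAHA wells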
Rad51 HR inh – Rad51 (human) homologous recombination inhibition; AID 1385; hRad51 DNA strand exchange, fluorescence dequenching; inhibition, % at 10 µM; 0.085% of 200,000 active;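 active means inhibition above 40% at the single screening dose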;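 further: 0% = DMSO control wells and 100% = blanks with heterologous ssDNA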
Target sequence (Q06609 whole entry, looked up): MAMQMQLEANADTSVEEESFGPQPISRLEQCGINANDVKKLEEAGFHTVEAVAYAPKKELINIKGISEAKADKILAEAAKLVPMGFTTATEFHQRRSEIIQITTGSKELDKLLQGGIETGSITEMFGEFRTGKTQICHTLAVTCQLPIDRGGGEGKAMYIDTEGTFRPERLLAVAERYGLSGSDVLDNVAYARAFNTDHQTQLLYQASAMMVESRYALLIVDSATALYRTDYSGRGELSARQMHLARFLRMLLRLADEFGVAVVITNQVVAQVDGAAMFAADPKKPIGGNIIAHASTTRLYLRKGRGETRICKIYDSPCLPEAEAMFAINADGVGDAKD
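Test system: preformed human Rad51 ssDNA filaments. Compound dosing: single dose, 10 µM final compound. Incubation: filaments 15 min 37 °C, then compound 30 min. Technique: FRET fluorescence dequenching, excitation 485 nm, emission 520 nm. Read-out basis: percent inhibition from fluorescence, normalised to plate control and blank means. Benchmarks: plate controls and plate blanks.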
H9c2 TAG inh – triacylglycerol accumulation inhibition; H9c2 cells, Nile Red lipid (TAG) fluorescence; cells loaded with 200 µM oleic acid; inhibition, % at 12.5 µM; 0.66% of 230,000 active; AID 651582;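 active means pattern-corrected inhibition of lipid staining of at least 50% with the nuclear-stain viability signal not falling by more than 50%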;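 further: 0% = DMSO wells and 100% = triacsin C control wells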
ABHD5 PLIN5 PPI – ABHD5-PLIN5 protein interaction inhibition | Split G. princeps luciferase complementation, luminescence, 4 h | inhibition, % at 4 µM | 0.78% of 360,000 active | AID 602281;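 active means inhibition above the mean inhibition across every tested compound plus 3 SD, cut at about 22% in these data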;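 further: 0% = DMSO only wells and the 100% control is not disclosed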
* = called active by the depositor; x = not tested or not shown; + = active, no number. Rows were chosen to be rich in hits. Some 1.9% of all compounds tested hit in one or more screens of this group.

SMILES	HIF act	Hsp70 act	FXN GAA850 act	Rad51 HR inh	H9c2 TAG inh	ABHD5 PLIN5 PPI
CN(C)CCn1c(=N)n(CC(O)c2ccc(Cl)c(Cl)c2)c2ccccc21 (stereo unspecified)	-1	0	-2	0	x	23*
Cc1ccc2cc(C)c(SCC(=O)NCc3ccco3)nc2c1	0	0	0	x	-1	1
Cc1ccc(NC2=Nc3ccccc3N3C2=Nc2c(c(C)nn2-c2ccccc2)C3c2ccc(O)c(O)c2)cc1 (stereo unspecified)	x	0	-2	x	110*	4
Cc1ccc(CN2CCNC(=O)C2CC(=O)N(C)CCc2cnn(C)c2)cc1 (stereo unspecified)	0	x	0	x	-2	0
CC1(C)CC(CC(=O)Nc2ccc([N+](=O)[O-])cc2)C(=O)O1 (stereo unspecified)	0	0	0	3	7	2
COc1ccccc1NC(=O)C(=O)N(c1cccnc1)C(C(=O)NC(C)(C)C)c1ccccc1F (stereo unspecified)	3	0	-1	0	-12	-6
Cc1cc(=O)[nH]c(NN=Cc2c(Cl)cccc2Cl)n1	x	x	1	x	5	-2
Oc1ccccc1/C=N/Nc1ncc(Br)cn1	34*	0	0	-1	x	4
O=[N+]([O-])c1ccc(O)c2ncccc12	0	0	-4	-12	9	-3
Cc1cc(C)c2sc(NC(=O)c3ccc([N+](=O)[O-])o3)nc2c1	1	x	0	x	57*	-8
Cc1cccc(/C=N\NC(=O)c2ccc(Cl)cc2)c1O	42*	0	-5	8	9	0
Cc1cc(C(=O)Nc2cccnc2)cs1	0	0	3	77*	x	3
O=C(CSCc1ccc(F)cc1)Nc1nc2c(s1)CCCC2	0	0	0	66*	1	-13
CCOc1ccc(/C=C2\CCCc3c2nc2ccccc2c3C(=O)O)cc1OC	0	x	0	x	-11	-14
N/C(=N\OC(=O)Cc1cccs1)c1ccccc1	+	0	2	-4	2	-6
CCCCSc1nc(C)cc(SCC(=O)N/N=C/c2cccc(OC)c2O)n1	21*	0	-6	x	10	-5
CCN(C(=O)CSc1nnnn1-c1ccc(Cl)cc1)C1CCS(=O)(=O)C1 (stereo unspecified)	x	x	2	x	-22	12
CCOC(=O)C(=NCC1CCCO1)NNc1ccccc1Cl (stereo unspecified)	0	x	2	44*	-11	-5
O=C1C=C(c2ccccc2)CC(c2cccs2)C1n1cnc([N+](=O)[O-])c1 (stereo unspecified)	48*	0	-3	-12	-2	-1
Cc1ccc(/C=C/C(=O)OCC(=O)Nc2cccc(S(=O)(=O)N(C)C)c2)o1	-2	0	1	x	-2	-1
CC(=O)Nc1ccc(NC(=O)c2csc([C@H]3C[C@H](O)[C@@H](CO)O3)n2)cc1	x	x	-3	x	-16	-4
Cc1ccc2c(c1)c1c(n2CC(O)CNC2CCCC2)CCCC1 (stereo unspecified)	0	x	1	-2	99*	14
Cc1sc2nc(SCC(=O)NCc3ccco3)n(-c3ccccc3)c(=O)c2c1C	x	0	1	1	x	-1
Cc1ccc(CNC(=O)CSc2nc3c(sc4ccccc43)c(=O)n2CCCN2CCCC2)cc1	1	0	2	43*	37	3
COC(=O)C1=C(C)N(CCCC(=O)O)C(=O)NC1c1cccc(OC)c1 (stereo unspecified)	0	x	0	-10	x	9
SMILES	HIF act	Hsp70 act	FXN GAA850 act	Rad51 HR inh	H9c2 TAG inh	ABHD5 PLIN5 PPI
COc1ccc2nc(NN=C(C)c3ccccn3)cc(C)c2c1	x	x	1	x	67*	3
O=c1cc(N2CCOCC2)[nH]c(=O)n1C1CCCCC1	0	0	0	-2	-1	8
CCCOc1ccccc1N/C(N)=N/c1nc(C)cc(C)n1	0	0	0	-3	3	-2
COc1ccc(-c2oc3ccc(N4CCOCC4)cc3c2C#CC2(O)CCCCC2)cc1	2	x	4	0	7	-1
Cc1c(C(=O)Nc2ccccc2[N+](=O)[O-])csc1-c1ccccc1	1	0	4	-4	-23	-11
Cc1cc(NC(=O)c2ccc(F)cc2F)n(-c2nc3ccccc3[nH]2)n1	0	0	2	2	x	0
C/C(=N\Nc1nc2ccccc2nc1C)c1ccccc1O	1	x	3	-4	52*	13
CCC1(C(=O)OC)NC(c2ccco2)C2C(=O)N(c3ccc(F)cc3)C(=O)C21 (stereo unspecified)	1	0	1	-8	-5	10
OCc1cn(-c2ccc(Cl)cc2)nn1	-1	0	0	16	-9	2
CC1CC(C)CN(S(=O)(=O)c2ccc3c(c2)oc(=O)n3CC(=O)NCCCOC(C)C)C1 (stereo unspecified)	31*	x	-1	x	x	-7
Cc1cc(=O)[nH]c(N/N=C/c2ccccn2)n1	40*	0	0	-2	x	-6
COc1ccc(N=Nc2ccc(O)c3ncccc23)cc1	92*	x	4	1	77*	2
Cc1cc(C)c(NC(=O)Cn2c(=O)n(Cc3ccco3)c(=O)c3ccccc32)c(C)c1	-1	0	3	14	14	43*
Nc1cc(Cl)nc(N/N=C/c2c(O)ccc3ccccc23)n1	13*	0	4	4	x	0
O=C(CCc1nc(-c2ccccc2F)no1)Nc1cccnc1	0	x	2	x	x	-5
CCn1c(C)nc2cc(C(=O)N/N=C/c3cccc(O)c3O)ccc21	43*	0	1	x	12	6
Cc1oc(-c2ccc(F)cc2)cc1-c1nn2c(-c3ccoc3C)nnc2s1	1	x	-1	-1	-22	30*
CC(/C=N/n1c(COc2ccccc2)n[nH]c1=S)=C\c1ccco1	0	x	0	-2	9	-5
O=C1OCC2=C1C(c1ccc(F)cc1)c1cc3c(cc1N2)OCCO3 (stereo unspecified)	x	1	2	8	60*	-1
CC(C)(C)c1ccc(-n2ncc3c2CCCC3NC(=O)CCN2CCCC2=O)cc1 (stereo unspecified)	0	x	-5	x	x	-3
CC1(C)CC(=O)C(C(c2ccc(F)cc2)C2C(=O)CC(C)(C)CC2=O)C(=O)C1	-1	-1	0	2	6	2
Cc1cccc(C)c1NC(=O)C(=O)NCC1CCCN1S(=O)(=O)c1ccccc1 (stereo unspecified)	0	x	0	x	-7	2
CC1(C)Cc2cccc(OCC(=O)N3CCN(c4ccccc4F)CC3)c2O1	1	x	-1	x	-1	-5
Cc1ccc(O)c(NC(=O)c2ccc3c(c2)C(=O)N(Cc2ccco2)C3=O)c1	32*	x	-1	x	-25	10
COc1cccc(-c2cc(NC=O)c3ncc(-c4cc(OC)c(OC)c(OC)c4)n3c2)c1	x	x	2	x	45	1
